A short description of assay [1]: HUVEC growth inhibition – cell-based, human, primary screen (AID 575).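 Further: 100% = median of untreated cell wells with 0.1% DMSO on each plate.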 Particulars: HUVEC proliferation, CellTiter-Glo luminescence, 72 h; at 10 µM; stronger effect = lower value. A digest of the protocol:
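Assay system: primary human umbilical vein endothelial cells / Buffer or medium: endothelial basal medium with 2% FBS plus growth supplements / Compound dosing: one dose, 10 µM final, 0.1% DMSO / Timing: 72 h treatment at 37 °C / Signal: CTG luminescence / Benchmarks: 32 DMSO-only cell-control wells (high), 32 MePR drug-control wells (low) per plate / Plate: collagen-coated 384-well format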
On the technique in general: Cellular ATP, detected with luciferase, serves as a proxy for viable cell number.

Assay [2] can be described thus: growth inhibitors of H69AR lung tumor, primary screen, human, duplicate replicates (AID 580;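 active means viability at or under a set limit in both replicates, limit being median viability minus 3 SD, cut at about 48% in these data, passing the limit was not always enough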;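 further: 100% = mean luminescence of untreated wells and 0% = no signal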). Conditions: H69AR lung tumor cells viability, ATP luminescence, 72 h; at 10 µM; stronger effect = lower value.
The nature of assay [3]: reversal of MRP1-mediated doxorubicin resistance, pilot screen, H69AR cells, doxorubicin co-treatment (AID 601;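 active means viability loss from added drug above about 55%, and viability with drug at most 40%, in both replicates, limit read from the data, passing the limit was not always enough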). Conditions: CellTiter-Glo, 72 h, at 10 µM; for differential viability (reversal): stronger effect = higher value.
The nature of assay [4]: 384-well plate pilot, post-Golgi transport modulator project, inhibition of yeast transport mutant growth (AID 636; in the data active means inhibition above about 31%). Particulars: absorbance 615 nm, about 18 h, stronger effect = higher value.
The nature of assay [5]: growth suppression of yeast trafficking mutant, preliminary HTS, modulators of trafficking downstream of Golgi apparatus project, 1536-format plate, OD 615 nm (AID 637; in the data active means inhibition above about 30%). Particulars: yeast transport mutant growth, absorbance 615 nm, 18 h; stronger effect = higher value.
The mark [6] stands for this setting: H69AR cells + 2 uM doxorubicin, measured here: viability with 2 uM doxorubicin, stronger effect = lower value.
The mark [7] stands for this setting: H69AR cells, compound alone cytotoxicity.

Activity calls are given as the source filed them.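 How the source made its calls, unless noted: active means viability at or below 30% in both replicate assays; inconclusive means viability at or below 30% in just one of the two assays; inactive means the rest.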

Turning to `Cn1c(=O)c(=O)n(C)c2cc(S(=O)(=O)N3CCN(c4cccc(C(F)(F)F)c4)CC3)ccc21`, the viability in assay [1] is 73% (inactive); in assay [2], 93.3% (inactive); in assay [3] (setting [6]) it was 94.3%; in assay [3] (setting [7]), 93.3%. Further, the differential viability (reversal) in assay [3] (H69AR cells + 2 uM doxorubicin) was -1% (inactive). The inhibition is 0.4% (inactive) in assay [4] and 3.02% (inactive) in assay [5].

For `COc1ccc(Nc2ncc3c(n2)CC(c2ccc(OC)cc2)CC3=O)cc1` (configuration not stated), the viability is 84.4% (inactive) in assay [1], 97.4% (inactive) in assay [2], 93.6% in assay [3] (setting [6]) and 97.4% in assay [3] (setting [7]). Besides, the differential viability (reversal) in assay [3] (H69AR cells + 2 uM doxorubicin) is 3.81% (inactive). Further, the inhibition in assay [4] is -4% (inactive); in assay [5], 4.92% (inactive).

For the molecule `COc1ccccc1Cn1c(-c2ccco2)nc2nc3ccccc3nc21`, the viability in assay [1] was 52.5% (inactive); in assay [2], 59.9% (inactive); in assay [3] (setting [6]) it was 52.6%; in assay [3] (setting [7]) it was 59.9%. Further, the differential viability (reversal) in assay [3] (H69AR cells + 2 uM doxorubicin) is 7.3% (inactive). Besides, the results for the inhibition in assay [4] and in assay [5] were -6.93% (inactive) and 8.41% (inactive), respectively.

For `CC1CCN(C(=O)c2cc(-c3ccc(Cl)c(Cl)c3)on2)CC1`, the viability in assay [1] is 77.1% (inactive); in assay [2], 90.7% (inactive); in assay [3] (setting [6]), 80.2%; in assay [3] (setting [7]), 90.7%. Further, in assay [3] (H69AR cells + 2 uM doxorubicin), the differential viability (reversal) was 10.5% (inactive). The inhibition in assay [4] was -2.11% (inactive); in assay [5] it was 0.95% (inactive).

Regarding `O=C(CSCc1ccccn1)Nc1ccccc1`, the viability in assay [1] was 102% (inactive); in assay [2], 94.4% (inactive); in assay [3] (setting [6]), 86.4%; in assay [3] (setting [7]), 94.4%. Further, in assay [3] (H69AR cells + 2 uM doxorubicin), the differential viability (reversal) was 7.96% (inactive). Further, the figures for the inhibition in assay [4] and in assay [5] were -5.07% (inactive) and -6.19% (inactive), respectively.

Regarding `CC1(C)NC(=O)N(CCOc2cccc(Cl)c2Cl)C1=O`, the viability in assay [1] was 98.7% (inactive); in assay [2], 102% (inactive); in assay [3] (setting [6]), 87.5%; in assay [3] (setting [7]), 102%. Also, in assay [3] (H69AR cells + 2 uM doxorubicin), the differential viability (reversal) is 14.6% (inactive). The inhibition in assay [4] is -5.2% (inactive); in assay [5], 10.2% (inactive).

Turning to `COc1cccc(OC)c1OCCCSc1nc(C)cc(=O)[nH]1`, the viability in assay [1] is 107% (inactive); in assay [2], 91.1% (inactive); in assay [3] (setting [6]), 96.2%; in assay [3] (setting [7]), 91.1%. For the same molecule, the differential viability (reversal) in assay [3] (H69AR cells + 2 uM doxorubicin) was -5.15% (inactive). For the same molecule, the inhibition in assay [4] was -4% (inactive); in assay [5] it was -5.56% (inactive).

On to `CC1Cc2ccccc2N1S(=O)(=O)c1ccc2c(c1)n(C)c(=O)c(=O)n2C` (configuration not stated), for which the viability was 80.8% (inactive) in assay [1], 83.7% (inactive) in assay [2], 86.4% in assay [3] (setting [6]) and 83.7% in assay [3] (setting [7]). Moreover, the differential viability (reversal) in assay [3] (H69AR cells + 2 uM doxorubicin) is -2.65% (inactive). The inhibition is -4.93% (inactive) in assay [4] and 0% (inactive) in assay [5].

Consider `COC(=O)CSC1=C(C#N)C(c2ccccc2)CC(=O)N1` (configuration not stated), for which the viability in assay [1] is 71.7% (inactive); in assay [2], 23.4% (active); in assay [3] (setting [6]), 71.7%; in assay [3] (setting [7]) it was 23.4%. Also, the differential viability (reversal) in assay [3] (H69AR cells + 2 uM doxorubicin) was -48.4% (inactive). The values for the inhibition in assay [4] and in assay [5] were -6% (inactive) and 6.19% (inactive), respectively.

In the case of `O=C(NCC(=O)N(CCc1ccccc1)C(C(=O)NC1CCCC1)c1cccnc1)c1ccco1` (configuration not stated), the viability in assay [1] is 96.9% (inactive); in assay [2], 99.8% (inactive); in assay [3] (setting [6]), 101%; in assay [3] (setting [7]), 99.8%. In addition, the differential viability (reversal) in assay [3] (H69AR cells + 2 uM doxorubicin) was -1.49% (inactive). The results for the inhibition in assay [4] and in assay [5] were -2.24% (inactive) and -6.98% (inactive), respectively.

For the molecule `CCOC(=O)NC(c1ccccc1)C1CCCCC1=O` (configuration not stated), the viability in assay [1] is 103% (inactive); in assay [2], 94.2% (inactive); in assay [3] (setting [6]), 88.3%; in assay [3] (setting [7]) it was 94.2%. Moreover, in assay [3] (H69AR cells + 2 uM doxorubicin), the differential viability (reversal) was 5.88% (inactive). The inhibition is -3.64% (inactive) in assay [4] and 0.32% (inactive) in assay [5].

Consider `Nc1nc(-c2ccc(Cl)cc2)cc(C(F)(F)F)n1`, for which the viability in assay [1] was 107% (inactive); in assay [2] it was 105% (inactive); in assay [3] (setting [6]), 91.3%; in assay [3] (setting [7]) it was 105%. Also, in assay [3] (H69AR cells + 2 uM doxorubicin), the differential viability (reversal) was 13.3% (inactive). Further, the inhibition in assay [4] is -1.82% (inactive); in assay [5], -1.11% (inactive).

`Cc1ccccc1NS(=O)(=O)c1ccc(NC(=O)c2ccco2)cc1`: the viability in assay [1] is 90% (inactive); in assay [2], 89.2% (inactive); in assay [3] (setting [6]) it was 89.7%; in assay [3] (setting [7]) it was 89.2%. Moreover, the differential viability (reversal) in assay [3] (H69AR cells + 2 uM doxorubicin) is -0.49% (inactive). Also, the inhibition is -2.34% (inactive) in assay [4] and -2.38% (inactive) in assay [5].

Consider `CCCOc1cccc(C(=O)N(Cc2ccco2)C2CCS(=O)(=O)C2)c1` (configuration not stated), for which the viability was 98% (inactive) in assay [1], 90.5% (inactive) in assay [2], 89.8% in assay [3] (setting [6]) and 90.5% in assay [3] (setting [7]). Also, in assay [3] (H69AR cells + 2 uM doxorubicin), the differential viability (reversal) was 0.72% (inactive). The inhibition in assay [4] is -3.6% (inactive); in assay [5], -7.94% (inactive).

With `CN(C)CCNC(=O)c1ccc(COCC(F)(F)F)cc1`, the viability in assay [1] is 104% (inactive); in assay [2], 84.6% (inactive); in assay [3] (setting [6]), 83.5%; in assay [3] (setting [7]), 84.6%. The differential viability (reversal) in assay [3] (H69AR cells + 2 uM doxorubicin) was 1.1% (inactive). Also, the inhibition in assay [4] was -7.07% (inactive); in assay [5], -3.65% (inactive).

On to `CCS(=O)(=O)N1CCC(C(=O)NCc2cccs2)CC1`, for which the viability in assay [1] was 87.2% (inactive); in assay [2], 99.3% (inactive); in assay [3] (setting [6]), 89.6%; in assay [3] (setting [7]) it was 99.3%. In assay [3] (H69AR cells + 2 uM doxorubicin), the differential viability (reversal) is 9.73% (inactive). Also, the figures for the inhibition in assay [4] and in assay [5] were -1.04% (inactive) and -3.02% (inactive), respectively.

Take `S=c1[nH]c2ccc(Cl)cc2[nH]1`: the viability was 67.4% (inactive) in assay [1], 84.9% (inactive) in assay [2], 78.7% in assay [3] (setting [6]) and 84.9% in assay [3] (setting [7]). Besides, the differential viability (reversal) in assay [3] (H69AR cells + 2 uM doxorubicin) is 6.16% (inactive). Also, the inhibition in assay [4] is -3.42% (inactive); in assay [5] it was 6.35% (inactive).

Consider `CCOc1ccc(N(C)S(=O)(=O)c2ccc3[nH]cc(C(=O)NCC4CCCO4)c(=O)c3c2)cc1` (configuration not stated), for which the viability in assay [1] was 73.7% (inactive); in assay [2], 87.9% (inactive); in assay [3] (setting [6]), 82.9%; in assay [3] (setting [7]), 87.9%. For the same molecule, in assay [3] (H69AR cells + 2 uM doxorubicin), the differential viability (reversal) is 5.04% (inactive). In addition, the values for the inhibition in assay [4] and in assay [5] were -2.86% (inactive) and -3.17% (inactive), respectively.

As for `O=C(CSc1nc(-c2ccc(F)cc2)cs1)N1CCOCC1`, the viability in assay [1] is 122% (inactive); in assay [2], 94.4% (inactive); in assay [3] (setting [6]), 75.2%; in assay [3] (setting [7]), 94.4%. In addition, the differential viability (reversal) in assay [3] (H69AR cells + 2 uM doxorubicin) was 19.2% (inactive). Further, the inhibition in assay [4] was -0.92% (inactive); in assay [5], 6.67% (inactive).

On to `CCCCOc1ccc(C(=O)N2CCC(C)CC2)cc1`, for which the viability was 111% (inactive) in assay [1], 104% (inactive) in assay [2], 85.7% in assay [3] (setting [6]) and 104% in assay [3] (setting [7]). Moreover, the differential viability (reversal) in assay [3] (H69AR cells + 2 uM doxorubicin) is 17.9% (inactive). Besides, the results for the inhibition in assay [4] and in assay [5] were -3.2% (inactive) and 0.48% (inactive), respectively.

As for `O=C(Cc1nn[nH]n1)NCCC1=CCCCC1`, the viability was 82.8% (inactive) in assay [1], 95.7% (inactive) in assay [2], 91.1% in assay [3] (setting [6]) and 95.7% in assay [3] (setting [7]). Moreover, the differential viability (reversal) in assay [3] (H69AR cells + 2 uM doxorubicin) was 4.6% (inactive). The results for the inhibition in assay [4] and in assay [5] were -1.04% (inactive) and -4.76% (inactive), respectively.

For orientation: viability means a read-out of living cells in per cent, often relative to untreated cells. One may read the inhibition as the relative decrease from the control value, in per cent.

These data come from PubChem BioAssay.
